pIC50: −log10 of the molar value.
Legend:
[1] = test system: B16; assay: Antitumor activity against mouse B16 cells after 72 hrs by Calcein AM assay; assay type: functional, cell-based; details: B16, 72 h
Outline: (§1)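 Cells grown in DMEM at 37 °C under 5% CO2. Compounds added after 12 h preincubation in 96-well plates, final 0.5-170 μM, with 0.6% final DMSO, then 72 h exposure. Viable cells stained with Calcein AM for 1 h and read at 485/538 nm. IC50 (concentration lethal to 50% of cells) taken from dose-response curves. Run in quadruplicate.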

[2] = Cytotoxicity against mouse NIH 3T3 cells after 72 hrs by Calcein AM assay; assay type: cell-based; details: NIH3T3, 72 h; outline: as §1
[3] = test system: Amaranthus; assay: Cytokinin activity in Amaranthus cotyledons assessed as dark induction of betacyanin synthesis at 0.01 mmol/L relative to 6-Benzylaminopurine; assay type: functional
Outline: (§2)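 Dark induction of betacyanin in excised Amaranthus cotyledons. DMSO stock brought to 10^-3 M in water, diluted into assay medium (DMSO ≤0.2%). Tested over 10^-4 to 10^-8 M, five replicates per concentration, assay repeated at least three times. Response at the optimal concentration expressed relative to BAP at its optimum (set to 100).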

[4] = test system: Triticum aestivum; assay: Cytokinin activity in wheat assessed as retention of chlorophyll in excised wheat leaves at 0.1 mmol/L relative to 6-Benzylaminopurine by senescence assay; assay type: functional
Outline: (§3)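 Senescence assay measuring chlorophyll retention in excised wheat leaves. DMSO stocks brought to 10^-3 M with water, then diluted in assay medium to a final DMSO of at most 0.2%. Concentrations 10^-4 to 10^-8 M, quintuplicate, repeated at least three times. Response at the optimal concentration normalised to BAP optimum = 100.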

[5] = test system: Nicotiana tabacum; assay: Cytokinin activity in tobacco assessed as stimulation of callus growth at 1 umol/L relative to 6-Benzylaminopurine; assay type: functional
Outline: (§4)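 Stimulation of tobacco callus growth. Compounds dissolved in DMSO, brought to 10^-3 M in water and diluted into medium (DMSO ≤0.2%). Range 10^-4 to 10^-8 M, five replicates per concentration, at least three independent repeats. Activity at the optimal concentration given relative to BAP's optimal response, taken as 100.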

[6] = target: T1, Histidine kinase 3 (Arabidopsis thaliana) (UniProt Q9C5U1); assay: Activation of Arabidopsis thaliana AHK3 cytokinin receptor relative to trans-zeatin; set-up: concentration or dose not given beside the values
T1 sequence (whole entry): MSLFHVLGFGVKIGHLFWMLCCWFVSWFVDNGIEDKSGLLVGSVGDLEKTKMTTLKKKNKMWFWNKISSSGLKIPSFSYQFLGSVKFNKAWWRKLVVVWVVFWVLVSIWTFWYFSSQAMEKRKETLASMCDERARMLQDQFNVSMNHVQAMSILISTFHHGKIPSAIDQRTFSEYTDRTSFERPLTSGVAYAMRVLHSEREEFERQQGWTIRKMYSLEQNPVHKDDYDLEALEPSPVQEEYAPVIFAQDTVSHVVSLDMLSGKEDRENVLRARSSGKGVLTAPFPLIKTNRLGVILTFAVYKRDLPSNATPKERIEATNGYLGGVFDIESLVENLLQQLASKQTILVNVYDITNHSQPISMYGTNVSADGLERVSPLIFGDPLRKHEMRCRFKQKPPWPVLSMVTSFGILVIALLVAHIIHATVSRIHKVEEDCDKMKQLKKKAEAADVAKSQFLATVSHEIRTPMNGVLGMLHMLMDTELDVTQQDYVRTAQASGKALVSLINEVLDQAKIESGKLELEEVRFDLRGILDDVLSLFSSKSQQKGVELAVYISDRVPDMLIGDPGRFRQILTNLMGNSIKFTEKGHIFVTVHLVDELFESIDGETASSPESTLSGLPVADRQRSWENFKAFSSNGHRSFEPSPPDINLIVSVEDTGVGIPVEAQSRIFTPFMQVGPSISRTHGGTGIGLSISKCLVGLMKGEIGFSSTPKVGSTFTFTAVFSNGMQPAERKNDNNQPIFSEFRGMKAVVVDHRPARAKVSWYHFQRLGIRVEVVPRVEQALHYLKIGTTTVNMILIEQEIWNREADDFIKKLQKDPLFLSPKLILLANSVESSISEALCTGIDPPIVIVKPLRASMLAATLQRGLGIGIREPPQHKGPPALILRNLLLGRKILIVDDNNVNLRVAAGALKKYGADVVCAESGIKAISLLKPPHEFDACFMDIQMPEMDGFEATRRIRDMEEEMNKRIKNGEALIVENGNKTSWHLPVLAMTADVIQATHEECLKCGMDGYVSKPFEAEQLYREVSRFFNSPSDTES
Outline: (§5)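 E. coli KMI001 carrying pSTV28-AHK3 or pIN-III-AHK4, precultured overnight at 25 °C in M9 + 0.1% casamino acids to OD600 ~1. Diluted 1:600, compound or solvent added, then incubated at 25 °C for 28 h (AHK3) or 17 h (CRE1/AHK4). Supernatant incubated with 4-methylumbelliferyl β-D-galactoside for 1 h at 37 °C and stopped with Na2CO3. Fluorescence read at 365/460 nm. β-galactosidase expressed as nmol 4-MU × OD600⁻¹ × h⁻¹.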

[7] = target: Histidine kinase 4 (Arabidopsis thaliana) (UniProt Q9C5U0); assay: Activation of Arabidopsis thaliana CRE1/AHK4 cytokinin receptor relative to trans-zeatin; set-up: concentration or dose not given beside the values; outline: as §5
[8] = test system: HOS; assay: Antitumor activity against human HOS cells after 72 hrs by Calcein AM assay; assay type: functional, cell-based; outline: as §1
[9] = test system: K562; assay: Antitumor activity against human K562 cells after 72 hrs by Calcein AM assay; assay type: functional, cell-based; details: K562, 72 h; outline: as §1
[10] = Antitumor activity against human MCF cells after 72 hrs by Calcein AM assay; assay type: functional, cell-based; outline: as §1
[11] = test system: CCRF-CEM; assay: Antitumor activity against human CEM cells after 72 hrs by Calcein AM assay; assay type: functional, cell-based; outline: as §1
[12] = test system: HL-60; assay: Antitumor activity against human HL60 cells after 72 hrs by Calcein AM assay; assay type: functional, cell-based; details: HL-60, 72 h; outline: as §1
[13] = test system: G-361; assay: Antitumor activity against human G361 cells after 72 hrs by Calcein AM assay; assay type: functional, cell-based; details: G-361, 72 h; outline: as §1
[14] = test system: Nicotiana tabacum; assay: Cytokinin activity in tobacco assessed as stimulation of callus growth at 0.01 mmol/L relative to 6-Benzylaminopurine; assay type: functional; outline: as §4
[15] = test system: Amaranthus; assay: Cytokinin activity in Amaranthus cotyledons assessed as dark induction of betacyanin synthesis at 0.1 mmol/L relative to 6-Benzylaminopurine; assay type: functional; outline: as §2
[16] = test system: Nicotiana tabacum; assay: Cytokinin activity in tobacco assessed as stimulation of callus growth at 0.1 mmol/L relative to 6-Benzylaminopurine; assay type: functional; outline: as §4
[17] = test system: Triticum aestivum; assay: Cytokinin activity in wheat assessed as retention of chlorophyll in excised wheat leaves at 0.01 mmol/L relative to 6-Benzylaminopurine by senescence assay; assay type: functional; outline: as §3

Histidine kinase 4 (Arabidopsis thaliana), sequence (Q9C5U0 whole entry): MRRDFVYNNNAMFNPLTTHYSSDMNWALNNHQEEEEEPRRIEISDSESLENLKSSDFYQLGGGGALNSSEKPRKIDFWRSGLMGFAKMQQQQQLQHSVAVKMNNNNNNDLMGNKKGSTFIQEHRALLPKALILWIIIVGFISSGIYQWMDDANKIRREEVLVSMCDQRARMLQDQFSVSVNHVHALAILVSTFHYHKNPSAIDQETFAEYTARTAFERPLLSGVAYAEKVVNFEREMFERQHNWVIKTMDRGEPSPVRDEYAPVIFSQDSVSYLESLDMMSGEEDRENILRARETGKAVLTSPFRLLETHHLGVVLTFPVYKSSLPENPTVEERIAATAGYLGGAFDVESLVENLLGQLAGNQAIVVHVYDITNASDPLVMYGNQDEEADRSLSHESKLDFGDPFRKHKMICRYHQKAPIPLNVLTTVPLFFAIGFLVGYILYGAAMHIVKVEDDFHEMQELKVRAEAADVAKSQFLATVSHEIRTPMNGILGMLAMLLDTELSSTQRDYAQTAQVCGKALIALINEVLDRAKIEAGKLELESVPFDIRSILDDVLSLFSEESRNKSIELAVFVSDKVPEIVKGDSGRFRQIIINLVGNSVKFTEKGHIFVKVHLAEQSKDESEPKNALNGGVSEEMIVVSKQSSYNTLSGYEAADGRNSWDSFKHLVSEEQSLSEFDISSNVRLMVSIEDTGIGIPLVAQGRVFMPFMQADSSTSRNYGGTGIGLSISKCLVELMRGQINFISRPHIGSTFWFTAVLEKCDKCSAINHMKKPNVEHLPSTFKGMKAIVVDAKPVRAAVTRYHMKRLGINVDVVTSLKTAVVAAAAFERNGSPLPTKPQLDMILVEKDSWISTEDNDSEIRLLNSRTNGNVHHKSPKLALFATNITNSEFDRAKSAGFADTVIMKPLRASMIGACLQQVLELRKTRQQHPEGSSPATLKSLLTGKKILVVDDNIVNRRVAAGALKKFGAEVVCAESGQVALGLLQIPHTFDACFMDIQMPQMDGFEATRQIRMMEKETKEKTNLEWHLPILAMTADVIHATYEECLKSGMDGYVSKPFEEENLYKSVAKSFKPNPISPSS

pIC50 [1]	Activity [6] [%]	Activity [7] [%]	pIC50 [8]	pIC50 [9]	pIC50 [10]	pIC50 [11]	pIC50 [12]	pIC50 [13]	SMILES	pIC50 [2]	Activity [3] [%]	Activity [4] [%]	Activity [5] [%]	Activity [14] [%]	Activity [15] [%]	Activity [16] [%]	Activity [17] [%]
< 3.78	2.91	0.12	< 3.78	4.48	< 3.78	5.34	5.49		OC[C@H]1O[C@@H](n2cnc3c(NCc4ccccc4F)ncnc32)[C@H](O)[C@@H]1O	< 3.78	96	118	100				
	0.99	0.36	< 3.78	5.12	4.82	5.40	6.04	< 3.78	OC[C@H]1O[C@@H](n2cnc3c(NCc4cccc(F)c4)ncnc32)[C@H](O)[C@@H]1O	4.08	92	220		91			
< 3.78			< 3.78	5.00	< 3.78	4.91	5.18	< 3.78	OC[C@H]1O[C@@H](n2cnc3c(NCc4ccccc4Br)ncnc32)[C@H](O)[C@@H]1O	< 3.78				100	147		86

Further lines, the compound ahead of its results:

SMILES	pIC50 [1]	Activity [6] [%]	Activity [7] [%]	pIC50 [8]	pIC50 [9]	pIC50 [10]	pIC50 [11]	pIC50 [12]	pIC50 [13]	pIC50 [2]	Activity [3] [%]	Activity [4] [%]	Activity [5] [%]	Activity [14] [%]	Activity [15] [%]	Activity [16] [%]	Activity [17] [%]
Cc1ccc(O)c(CNc2ncnc3c2ncn3[C@@H]2O[C@H](CO)[C@@H](O)[C@H]2O)c1	< 3.78			< 3.78	4.78	< 3.78	5.72	4.82	< 3.78			164			58	7	
OC[C@H]1O[C@@H](n2cnc3c(NCc4ccc(F)cc4)ncnc32)[C@H](O)[C@@H]1O		7.67	0.39	4.88	5.57	4.68	5.90	5.92	< 3.78	4.35	71	148	100				
OC[C@H]1O[C@@H](n2cnc3c(NCc4ccc(Cl)cc4Cl)ncnc32)[C@H](O)[C@@H]1O	< 3.78			< 3.78	3.97	3.90	4.06	4.02	3.89					70	3		5
OC[C@H]1O[C@@H](n2cnc3c(NCc4cccc(Cl)c4)ncnc32)[C@H](O)[C@@H]1O		2.63	0.15	< 3.78	4.56	4.57	5.80	6.12	< 3.78	< 3.78	139	72		96			
